For series [1], the system named is MT2. In words: Cytotoxicity against human MT2 cells assessed as growth inhibition by MTT assay. In kind it is cell-based.
Series [2] has as its system Human immunodeficiency virus 1. Kind of series: Antiviral activity against wild type HIV1 3B infected in human MT2 cells assessed as protection against viral infection by MTT assay. In kind it is functional, organism-based. The settings on record: Human immunodeficiency virus 1, 3B. A digest of the protocol:
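HIV-1 IIIB strain tested in MT-2 human T-cells. […] Triplicate samples at each concentration.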

Series [3] relates to Human immunodeficiency virus 1. In words: Antiviral activity against HIV1 3B harboring reverse transcriptase K103N/Y181C double mutant infected in human MT2 cells assessed as protection against viral infection by MTT assay. In kind it is functional, organism-based. The method, boiled down:
(§1)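 MT-2 human T-cells infected with the HIV-1 IIIB strain carrying the listed RT mutation. […] Triplicate samples at each concentration. Compounds were >95% pure by HPLC.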

The test system of series [4] is Human immunodeficiency virus 1. Kind of series: Antiviral activity against HIV1 3B harboring reverse transcriptase Y181C mutant infected in human MT2 cells assessed as protection against viral infection by MTT assay. The class given is functional, organism-based. The method, boiled down:
as §1

Series [5] in a line: Aqueous solubility of the compound in Britton-Robinson buffer at pH 6.5 at 25 degC by shake flask method. The class given is physicochemical. The method, boiled down:
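Shake-flask method. Supernatant collected through a 0.2 μm syringe filter and quantified by UV-vis spectrophotometry.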

[6] abbreviates: Human immunodeficiency virus 1, 3B, MT2, read-out: EC50.

Converted amounts (≈) assume the structure as drawn.

As to `N#Cc1ccc(Nc2nccc(Nc3ccn4cc(C#N)cc4c3)n2)cc1`, in series [1], the CC50 was above 100000 nM. In addition, the EC50 in series [2] was 200 nM; in series [3] (mt2), “Not Active”; in series [4] (mt2) it was “Not Active”.
`Cc1cn2cc(C#N)cc2cc1Nc1ccnc(Nc2ccc(C#N)cc2)n1`: the CC50 in series [1] turned out to be 72000 nM. The half-maximal effective concentration (EC50) in series [2] stood at 30 nM; in series [3] (setting [6]), 6200 nM; in series [4] (setting [6]), 510 nM.
The like results for `Cc1c(Nc2ccnc(Nc3ccc(C#N)cc3)n2)ccn2cc(C#N)cc12` were, in that order, above 100000 nM, 1.4 nM, 170 nM and 26 nM.
Regarding `Cc1cn2cc(C#N)cc2c(C)c1Nc1ccnc(Nc2ccc(C#N)cc2)n1`, the CC50 in series [1] came out at 10100 nM. Also, the EC50 amounted to 1 nM in series [2], 39 nM in series [3] (setting [6]) and 0.57 nM in series [4] (setting [6]). The solubility (thermodynamic) in series [5] turned out to be 8.2 µg/mL (≈ 21.6 µM).
In the case of `N#Cc1ccc(Nc2nccc(Nc3cc4cc(C#N)cn4cc3F)n2)cc1`, the CC50 in series [1] came to 76000 nM. For the same compound, the EC50 turned out to be 200 nM in series [2], 4600 nM in series [3] (setting [6]) and 1600 nM in series [4] (setting [6]).
For the compound `N#Cc1ccc(Nc2nccc(Nc3c(F)cn4cc(C#N)cc4c3F)n2)cc1`, the CC50 in series [1] was 1000 nM. Besides, the EC50 in series [2] is 1.4 nM; in series [3] (mt2), “Not Active”; in series [4] (setting [6]), 98 nM.
As to `Cc1cn2cc(C#N)cc2c(C)c1Nc1ncnc(Nc2ccc(C#N)cc2)n1`, the CC50 in series [1] is 16000 nM. Further, the EC50 in series [2] is 0.52 nM; in series [3] (setting [6]), 32 nM; in series [4] (setting [6]) it was 7.1 nM. Further, in series [5], the solubility (thermodynamic) amounted to 33.1 µg/mL (≈ 87 µM).
As for `Cc1cn2cc(C#N)cc2c(C)c1Nc1nc(Cl)nc(Nc2ccc(C#N)cc2)n1`, the 50% cytotoxic concentration (CC50) in series [1] amounted to 38000 nM. In addition, the concentration giving a half-maximal response (EC50) in series [2] was 14000 nM; in series [3] (mt2) it was “Not Active”; in series [4] (mt2), “Not Active”.
For the compound `N#Cc1ccc(Nc2ncnc(Nc3c(F)cn4cc(C#N)cc4c3F)n2)cc1`, in series [1], the CC50 was 20000 nM. Besides, the EC50 is 2.7 nM in series [2], 2200 nM in series [3] (setting [6]) and 230 nM in series [4] (setting [6]).
For the compound `Cc1c(Nc2nc(Nc3ccc(C#N)cc3)nc(OCCCN3CCOCC3)n2)ccn2cc(C#N)cc12`, the CC50 in series [1] was found to be 10000 nM. Further, the EC50 in series [2] was 1900 nM; in series [3] (mt2), “Not Active”; in series [4] (mt2), “Not Active”.
Take `N#Cc1ccc(Nc2nccc(Nc3ccc4cc(C#N)ccc4c3)n2)cc1`: the cytotoxic concentration (CC50) in series [1] was above 100000 nM. For the same compound, the EC50 in series [2] is 24 nM; in series [3] (setting [6]) it was 520 nM; in series [4] (setting [6]), 170 nM.
For `Cc1c(Nc2ccnc(Nc3ccc(C#N)cc3)n2)ccc2cc(C#N)ccc12`, the CC50 in series [1] was above 100000 nM. Further, the EC50 was 7 nM in series [2], 130 nM in series [3] (setting [6]) and 8.5 nM in series [4] (setting [6]).
Consider `Cc1cc2cc(C#N)ccc2c(C)c1Nc1ccnc(Nc2ccc(C#N)cc2)n1`, for which, in series [1], the CC50 turned out to be 7800 nM. Further, the EC50 in series [2] came to 2.9 nM; in series [3] (setting [6]), 6.9 nM; in series [4] (setting [6]) it was 2.2 nM. The same compound came in with a solubility (thermodynamic) in series [5] of 12.2 µg/mL (≈ 31.2 µM).
As to `N#Cc1ccc(Nc2nccc(Nc3ccc4cc(C#N)ccc4c3F)n2)cc1`, the CC50 in series [1] came to 45000 nM. Further, the results for the EC50 in series [2], in series [3] (setting [6]) and in series [4] (setting [6]) were 6 nM, 790 nM and 70 nM, respectively.
For `N#Cc1ccc(Nc2nccc(Nc3c(F)cc4cc(C#N)ccc4c3F)n2)cc1` the same measures were 4800 nM, 1.8 nM, 50 nM and 6 nM.
As to `Cc1cc2cc(C#N)ccc2c(C)c1Nc1ncnc(Nc2ccc(C#N)cc2)n1`, in series [1], the CC50 came out at 9500 nM. Moreover, the values for the EC50 in series [2], in series [3] (setting [6]) and in series [4] (setting [6]) were 1.1 nM, 7 nM and 1.3 nM, respectively. Besides, in series [5], the thermodynamic solubility was determined as 28.7 µg/mL (≈ 73.3 µM).
On to `Cc1cc2cc(C#N)ccc2c(C)c1Nc1nc(Cl)nc(Nc2ccc(C#N)cc2)n1`, for which the half-maximal cytotoxic concentration (CC50) in series [1] was found to be 7500 nM. The EC50 in series [2] came out at 2.3 nM; in series [3] (setting [6]) it was 67 nM; in series [4] (setting [6]) it was 41 nM.
With `N#Cc1ccc(Nc2ncnc(Nc3c(F)cc4cc(C#N)ccc4c3F)n2)cc1`, the CC50 in series [1] was above 100000 nM. In addition, the values for the EC50 in series [2], in series [3] (setting [6]) and in series [4] (setting [6]) were 1.2 nM, 65 nM and 7 nM, respectively.
Take `N#Cc1ccc(Nc2nc(Nc3ccc4cc(C#N)ccc4c3)nc(OCCCN3CCOCC3)n2)cc1`: in series [1], the CC50 is 1200 nM. Moreover, the EC50 is 120 nM in series [2], 150 nM in series [3] (setting [6]) and “Not Active” in series [4] (mt2).
`Cc1c(Nc2nc(Nc3ccc(C#N)cc3)nc(OCCCN3CCOCC3)n2)ccc2cc(C#N)ccc12`: the CC50 in series [1] turned out to be 5900 nM. For the same compound, the EC50 in series [2] amounted to 21 nM; in series [3] (setting [6]) it was 98 nM; in series [4] (setting [6]), 58 nM.
Regarding `N#Cc1ccc(Nc2nc(Nc3ccc4cc(C#N)ccc4c3F)nc(OCCCN3CCOCC3)n2)cc1`, the CC50 in series [1] was determined as 3800 nM. Moreover, the concentration giving a half-maximal response (EC50) in series [2] is 36 nM; in series [3] (setting [6]) it was 180 nM; in series [4] (setting [6]), 160 nM.
In the case of `Cc1cc2cc(C#N)ccc2c(C)c1Nc1nc(Nc2ccc(C#N)cc2)nc(OCCCN2CCOCC2)n1`, the CC50 in series [1] amounted to 17000 nM. For the same compound, the EC50 in series [2] stood at 17 nM; in series [3] (setting [6]) it was 16 nM; in series [4] (setting [6]), 36 nM.
